The list is not random: actives were taken first. Their share in the collection is about 2.3%.
TPT1 inhibitor – C. albicans TPT1 enzyme inhibition; recombinant caTPT1, FP RNA substrate dephosphorylation; inhibition, % at 5 µM; hit rate 0.81% among 300,000; AID 1962;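 active means inhibition above the mean of all tested compounds plus 3 SD, set per screening campaign, cut at about 24% in these data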
CRFBP-R2 agonist – CRF-BP/CRF-R2 complex agonism. hit rate 0.46% among 350,000. HEK293 CRF-R2/CRF-BP, calcium dye fluorescence (FLIPR); percent of saturating CRF peptide response. AID 588473. activation, % at 13.2 µM;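 active means activation of at least 50%, plus an integration ratio under a set limit after plate pattern correction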
CSN deneddyl inh – inhibitors of human CSN-mediated cullin deneddylation. Purified CSN, SCF-Nedd8-OG deneddylation, fluorescence polarization. AID 651999. hit rate 0.38% among 360,000. inhibition, % at 12.5 µM. Q92905;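 active means pattern-corrected inhibition above about 35%, with an unprinted fluorescence ratio check between 0.5 and 1.5, limit read from the data, passing the limit was not always enough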
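Assay system: purified human Csn5 enzyme expressed in HEK293T cells; measure: % inhibition; also added: SCFSkp2-Nedd8OG substrate at 10 nM final; technique: fluorescence polarization; times: reaction 90 min, room temperature; medium: Tris buffer pH 7.5, NaCl, DTT, Tween-20, trehalose, ovalbumin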
Rpn11 inh – inhibitors of human proteasome Rpn11; calls only at 20 µM; O00487; hit rate 0.59% among 360,000; AID 588493; human 26S proteasome, Ub4-pepOG fluorescence polarization; 20S core pre-blocked with epoxomicin;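 active means inhibition at 20 µM, scaled to each plate's controls, above about 33%, limit read from the data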
HNF4A DNA FP – change in binding of human HNF4 alpha to DNA; P41235; hit rate 0.3% among 360,000; activity change, % at 10 µM; HNF4a-FITC DNA binding, fluorescence polarization, 1 h; in the data active means activity change above about 30%, passing the limit was not always enough
Target sequence (P41235 whole entry, looked up): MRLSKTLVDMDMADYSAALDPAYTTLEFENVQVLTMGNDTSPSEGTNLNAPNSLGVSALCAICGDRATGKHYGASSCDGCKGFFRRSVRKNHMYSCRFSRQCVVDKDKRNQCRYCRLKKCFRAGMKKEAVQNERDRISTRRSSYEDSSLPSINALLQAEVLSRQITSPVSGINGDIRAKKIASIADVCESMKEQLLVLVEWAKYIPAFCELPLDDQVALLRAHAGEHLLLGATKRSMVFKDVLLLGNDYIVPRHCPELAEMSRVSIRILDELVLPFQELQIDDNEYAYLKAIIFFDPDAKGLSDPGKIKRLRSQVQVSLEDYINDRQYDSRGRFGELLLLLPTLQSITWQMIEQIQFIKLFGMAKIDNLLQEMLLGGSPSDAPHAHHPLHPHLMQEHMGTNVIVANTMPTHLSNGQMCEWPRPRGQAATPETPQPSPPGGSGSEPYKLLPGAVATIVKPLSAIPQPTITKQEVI
CRFR2-BP antag – blocks CRF-induced signaling of the CRF-BP/CRF-R2 complex; HEK293 CRF-R2/CRF-BP, CRF-induced calcium fluorescence; AID 588475; hit rate 0.59% among 350,000; inhibition, % at 11.8 µM;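 active means inhibition of the ligand-induced calcium signal above about 50% at the single tested concentration, limit read from the data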
Numbers stand for hits; 0 = inactive; - = no result shown; + = active, no number.

SMILES	TPT1 inhibitor	CRFBP-R2 agonist	CSN deneddyl inh	Rpn11 inh	HNF4A DNA FP	CRFR2-BP antag
CC(C)CSc1nnc2[nH]c(=O)cc(N)n12	0	0	0	0	0	96
CN1CCC(CO)(Cc2ccccc2)CC1	0	0	0	0	0	0
CCOCCCN(Cc1cc2cc(C)cc(C)c2[nH]c1=O)C(=O)N(CC)CC	0	0	0	0	0	51.6
COc1ccc(N2C(=O)CSC23C(=O)N2c4c(cccc43)C(C)=CC2(C)C)cc1 (stereo not given)	0	0	0	0	0	84
O=C(Nc1scc(-c2ccccc2)c1C(=O)O)c1ccccc1F	0	0	0	0	0	0
N#C/C(C(=O)NCCc1ccccc1)=C1/N=C(NC(=O)c2cccs2)c2ccccc21	0	0	0	0	0	0
CCCc1nc(SCc2ccc(Cl)cc2Cl)n[nH]1	0	0	0	0	0	59
O=C1CCCCC1Sc1nnc(Nc2ccccc2)s1 (stereo not given)	0	0	45.2	0	0	0
Cc1ccccc1Cn1nc(C)c(NC(=O)c2cc(-c3ccco3)on2)c1C	0	0	0	0	0	0
CC(=O)c1cccc(-n2nnnc2SCC(=O)NNC(=O)C(C)C)c1	0	0	0	0	0	0
CCCCC(=O)Nc1ccc(NC(=O)c2ccc([N+](=O)[O-])cc2)cc1OC	0	0	0	0	0	0
CCOC(=O)Cn1nc(-c2ccccc2)nc1-c1ccccc1	0	0	0	0	0	0
COc1cccc(NC(=O)C2CC(=O)N(Cc3ccc(C)cc3)C2)c1 (stereo not given)	0	0	0	0	0	0
O=C(CSc1nc2c([nH]c3ccccc32)c(=O)n1-c1cccc(Cl)c1)N1CCOCC1	0	0	80	0	0	0
C/C(=N/NC(=O)C1COc2ccccc2O1)c1ccc(Br)s1 (stereo not given)	0	0	0	0	0	0
CCC(=O)Nc1cccc(-n2nnnc2SCC(=O)N2CCCCC2)c1	0	89	0	0	0	0
COc1ccc(C(=O)Nc2ccc3nc4n(c(=O)c3c2)CCCCC4)cc1OC	-	0	0	0	0	62
CCSc1nsc(NC(=O)Nc2cccc(F)c2)n1	0	52.0	0	0	0	0
O=C(O)c1cnc(-c2ccccc2)nc1Sc1ccc(Cl)cc1Cl	0	0	0	0	0	97
OC(CN1C2=NCCN2c2ccccc21)c1ccc2c(c1)OCO2 (stereo not given)	0	0	0	0	0	52
COc1ccc(S(=O)(=O)N2CCOCC2)cc1NC(=O)COc1ccc2c(C)cc(=O)oc2c1	-	0	0	0	0	0
CS(=O)(=O)Nc1nc2n(n1)C(c1ccccc1)C=C(c1ccc(Br)cc1)N2 (stereo not given)	0	139	0	0	0	0
O=C(Cn1nc(CNc2ccc(Cl)cc2)[n+]2c1CCCCC2)c1ccc(Br)cc1	0	0	0	0	0	55
Cc1noc(C)c1CSc1nc2ccccc2nc1NS(=O)(=O)c1ccc(Cl)cc1	0	0	0	0	0	0
Cc1cc(N2C(=O)C(O)=C(C(=O)c3cc4ccccc4o3)C2c2ccc(OC(C)C)cc2)no1 (stereo not given)	0	0	0	0	0	0
SMILES	TPT1 inhibitor	CRFBP-R2 agonist	CSN deneddyl inh	Rpn11 inh	HNF4A DNA FP	CRFR2-BP antag
Cc1cc(NC(=O)c2cc(-c3ccccn3)nc3ccc(Br)cc23)no1	0	0	44	0	0	0
NC(=Nc1ccc(Br)cc1)c1ccccc1	0	0	0	0	0	0
COCC(=O)N(C)[C@H]1C[C@H]2c3cc(N4CCN(C)CC4)ccc3CCN2C(=O)[C@H]1[C@H](C)O	-	0	0	0	0	111.1
COc1ccc(/C(O)=C2/C(=O)C(=O)N(CCN(C)C)C2c2cccnc2)cc1C (stereo not given)	0	94	0	0	0	0
COc1ccc(C2CC(c3ccccc3C(F)(F)F)=NN2c2ccc(S(N)(=O)=O)cc2)cc1 (stereo not given)	-	0	0	0	0	59
Cc1cnc2nc(-c3ccccc3)ccc2c1	-	-	83	0	0	-
Cc1c(C)n(CC(O)CN2CCCCC2)c2ccccc12 (stereo not given)	0	0	0	0	0	0
Cc1ccc(NC(=O)CN(C)C(=O)COC(=O)c2oc3ccccc3c2C)cc1	-	0	0	0	0	0
CCOC(=O)C1(CC2CCCCO2)CCN(C(=O)Nc2ccc(C(=O)OC)cc2)CC1 (stereo not given)	0	0	0	0	0	0
Brc1ccccc1-c1nnc(CSc2nnnn2-c2ccccc2)o1	0	0	0	0	0	111.5
O=C(N/N=C/c1ccc([N+](=O)[O-])o1)c1cc(-c2ccncc2)nc2ccccc12	0	0	0	0	0	0
Cc1ccc(-c2csc(NC(=O)CCNC(=O)c3ccco3)n2)cc1	0	0	0	0	40.2	0
C=CCN(c1ccccc1)S(=O)(=O)c1cccc(C(=O)O)c1	0	0	0	0	0	97.9
CC(Oc1ccc(Br)cc1)C(=O)Nc1ccc(S(=O)(=O)NC2=NCCCCC2)cc1 (stereo not given)	-	81	0	0	0	0
Cn1cnnc1SCC(=O)c1cc2ccccc2o1	0	0	0	0	0	0
CSc1nc(-c2ccccc2)nc(NC(=O)c2ccccc2)c1C(C)=O	0	0	0	0	0	0
Cc1ccc(OCC(=O)N2CCN(S(=O)(=O)c3ccc(Cl)cc3)CC2)c([N+](=O)[O-])n1	0	0	0	0	0	0
COCCCNc1c2c3c(cccc3[nH]c1=O)C(=O)c1ccccc1-2	0	203.9	0	0	0	0
CCOc1ccc(N=c2scc(-c3ccc(OC)cc3)n2CCO)cc1	0	0	0	0	0	80
Cn1c(=O)c(Nc2ccc(Cl)cc2)c2c3c(cccc31)C(=O)c1ccccc1-2	0	111	-	-	-	0
CN1C(=O)/C(=C/c2coc3ccc(O)cc3c2=O)SC1=S	0	0	0	0	0	0
COc1ccc(-c2nnc(SCC(=O)NCc3cccs3)n2C)cc1	0	0	0	0	0	0
CCCCCC(=O)N1CC2(CC(c3cccc(NC(=O)CC)c3)=NO2)C[C@H]1C(N)=O (stereo not given in full)	0	0	0	0	0	79.0
O=C(NCCSSCCNC(=O)c1ccccc1)c1ccccc1	-	0	0	0	0	0
Cc1cc(C(=O)COC(=O)c2ccc(F)cc2)c(C)n1C	-	0	0	0	0	0
CN(C)CCNc1ccc2ncn3c4ccc(O)cc4c(=O)c1c23	-	74.8	0	0	0	0

Compound activity: PubChem, several laboratories
